Assay results published in ChEMBL document CHEMBL1687867, “Thiazolidione derivatives as novel antibiofilm agents: design, synthesis, biological evaluation, and structure-activity relationships” (2011).
≈ marks a conversion by molar mass, not a printed value.

Columns and labels:
[1] = tested on: Staphylococcus epidermidis; assay: Antibacterial activity against Staphylococcus epidermidis ATCC 35984 assessed as inhibition of biofilm production after 6 hrs; format: functional, RP62A; conditions: in the assay text read “after 18 hrs” for “after 6 hrs”
Procedure, shortened: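 Young S. epidermidis biofilm grown 6 h at 37 °C in TSB with glucose in microtiter wells, washed four times with PBS, then exposed to fresh TSB carrying serially diluted compounds for 18 h at 37 °C. After PBS washes, methanol fixation 15 min, air drying and crystal violet staining. Washed dried biofilm served as blank (subtracted), TSB-only biofilm as positive control; triplicate wells, three repeats.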

[2] = tested on: Staphylococcus epidermidis; assay: Antibacterial activity against Staphylococcus epidermidis ATCC 35984 by broth microdilution method; format: functional; conditions: RP62A
Procedure, shortened: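 MIC determined by CLSI broth microdilution […].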

[3] = tested on: Staphylococcus epidermidis; assay: Antibacterial activity against Staphylococcus epidermidis ATCC 35984 assessed as inhibition of biofilm production after 18 hrs

MIC [2] [µM] | SMILES | Biofilm inhibitory concentration [1] [µM] | INH [3] [µM]
6.25 (≈ 3.09 µg/mL) | Cc1ccc(/N=C2/S/C(=C\c3ccc(-c4cccc(C(=O)O)c4)o3)C(=O)N2c2ccc(C)cc2)cc1 | 12.5 | –
> 200 | CCOC(=O)C1=C(c2ccccc2)N=c2s/c(=C\c3ccc(-c4cccc(C(=O)O)c4)o3)c(=O)n2C1c1ccccc1 (stereo not given) | >200 | –
6.25 (≈ 3.79 µg/mL) | CCOC(=O)C1=C(c2ccccc2)N=c2s/c(=C\c3ccc(-c4cccc(C(=O)O)c4)o3)c(=O)n2C1c1ccc(OC)cc1 (stereo not given) | 25 | –
> 200 | CCOC(=O)C1=C(c2ccccc2)N=c2s/c(=C\c3ccc(-c4cccc(C(=O)OC)c4)o3)c(=O)n2C1c1ccccc1 (stereo not given) | >200 | –
> 200 | CCOC(=O)C1=C(c2ccccc2)N=c2s/c(=C\c3ccc(-c4cccc(C(=O)OC)c4)o3)c(=O)n2C1c1ccc(OC)cc1 (stereo not given) | >200 | –
12.5 (≈ 6.48 µg/mL) | COc1ccc(C/N=C2/S/C(=C\c3ccc(OCC(=O)O)cc3)C(=O)N2Cc2ccc(OC)cc2)cc1 | 25 | –
50 (≈ 27.7 µg/mL) | COc1ccc(C/N=C2/S/C(=C\c3ccc(-c4cccc(C(=O)O)c4)o3)C(=O)N2Cc2ccc(OC)cc2)cc1 | – | –
6.25 (≈ 3.29 µg/mL) | COc1ccc(/N=C2/S/C(=C\c3ccc(-c4cccc(C(=O)O)c4)o3)C(=O)N2c2ccc(OC)cc2)cc1 | – | 6.25
12.5 (≈ 6.18 µg/mL) | Cc1ccccc1/N=C1/S/C(=C\c2ccc(-c3cccc(C(=O)O)c3)o2)C(=O)N1c1ccccc1C | 25 | –
3.12 (≈ 1.55 µg/mL) | Cc1ccccc1/N=C1/S/C(=C\c2ccc(-c3ccc(C(=O)O)cc3)o2)C(=O)N1c1ccccc1C | – | 6.25

More lines, now with the values behind:

SMILES | MIC [2] [µM] | Biofilm inhibitory concentration [1] [µM] | INH [3] [µM]
CCOC(=O)C1=C(c2ccccc2)N=c2s/c(=C\c3ccc(OCC(=O)O)cc3)c(=O)n2C1c1ccc(OC)cc1 (stereo not given) | 25 (≈ 14.3 µg/mL) | 50 | –
CCOC(=O)C1=C(c2ccccc2)N=c2s/c(=C\c3cccc(O)c3)c(=O)n2C1c1ccc(OC)cc1 (stereo not given) | > 200 | >200 | –
CCOC(=O)C1=C(c2ccccc2)N=c2s/c(=C\c3ccc(N(C)C)cc3)c(=O)n2C1c1ccc(OC)cc1 (stereo not given) | > 200 | >200 | –
CCOC(=O)C1=C(c2ccccc2)N=c2s/c(=C\c3cccc([N+](=O)[O-])c3)c(=O)n2C1c1ccc(OC)cc1 (stereo not given) | > 200 | >200 | –
CCOC(=O)C1=C(c2ccccc2)N=c2s/c(=C\c3ccc(O)c(OC)c3)c(=O)n2C1c1ccc(OC)cc1 (stereo not given) | > 200 | >200 | –
CCOC(=O)C1=C(c2ccccc2)N=c2s/c(=C\c3ccc(O)cc3)c(=O)n2C1c1ccc(OC)cc1 (stereo not given) | > 200 | >200 | –
CCOC(=O)C1=C(c2ccccc2)N=c2s/c(=C\c3ccc(OCC(=O)O)cc3)c(=O)n2C1c1ccc2c(c1)OCO2 (stereo not given) | 25 (≈ 14.6 µg/mL) | 50 | –
CCOC(=O)C1=C(c2ccccc2)N=c2s/c(=C\c3ccc(-c4cccc(C(=O)O)c4)o3)c(=O)n2C1c1ccc2c(c1)OCO2 (stereo not given) | 6.25 (≈ 3.88 µg/mL) | 25 | –
